Screening data deposited in PubChem BioAssay by several laboratories.
The sample as a whole holds a higher share of hits than the screen did.
Diaph act CS: counter-screen for diaphorase-based assays: diaphorase activators and chemical reducers; Diaphorase/resazurin coupled assay, resorufin fluorescence, 16 min; hits give high values; 1 = vehicle wells, 0 = NADH-free wells; activation factor at 20 µM; hit rate 0.005% among 190,000; AID 1229;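 active = diaphorase activity raised at least twofold by the compound at 20 µM; inactive = activation factor below 2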
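Assay system: Purified diaphorase enzyme from Clostridium kluyveri | Amount: Enzyme 0.07 U/mL final | Dosing: Compound 20 µM once, DMSO 1% | Timing: 16 min reaction at room temperature | Detection: Fluorescence, excitation 544 nm and emission 590 nm | Evaluation: Higher resorufin formation from activation or reduction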
G6PDH CS: counter-screen for G6PDH assay hits: L. mesenteroides G6PDH inhibition. Purified L. mesenteroides G6PDH, diaphorase/resazurin coupled fluorescence, 45 min. hit rate 0.12% among 200,000. inhibition, % at 5 µM. AID 1020
DTT redox prof: compounds producing H2O2 with reducing agent – biochemical, NIH compound library profiling, artefact control for MLSCN library redox annotation, primary screen; DTT-dependent redox cycling H2O2, phenol red/HRP absorbance; 100% = 100 µM peroxide control, 0% = buffer; activation, % at 10 µM; hit rate 0.03% among 200,000;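 active = activation of at least 50% relative to the plate's high and low controls in the primary single-dose screen; inactive = activation below 50%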;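 note: compound incubated with DTT at 0.8 mM final as the reducing agent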
L major viab: reduces viability of Leishmania major promastigotes; resazurin fluorescence viability; inhibition, % at 10 µM; AID 1063; hit rate 9% among 200,000;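 note: promastigotes grown with compound for 44 hours at 28 °C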
PfG6PD inh: PfG6PD (Plasmodium falciparum) enzyme inhibition; PfGluPho enzyme, NADPH resazurin-diaphorase fluorescence; inhibition, % at 20 µM; hit rate 0.78% among 350,000;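 active = inhibition reaching at least a set limit at 20 µM in the primary screen, cut at about 59% in these data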;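 note: 0% = DMSO wells with substrate and 100% = DMSO wells lacking glucose-6-phosphate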
Diaphorase inh: inhibits diaphorase or chemically oxidizes, flagging diaphorase assay artifacts | diaphorase resazurin-to-resorufin fluorescence, NADH, 16 min; bacterial (C. kluyveri) enzyme, not human | hit rate 0.69% among 190,000 | inhibition, % at 20 µM;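 active = primary screen inhibition at 20 µM above a set limit, cut at about 50% in these data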;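 note: plate controls were DMSO with full reaction for no effect and wells lacking NADH for full effect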
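Test system: diaphorase enzyme from Clostridium kluyveri; amount: diaphorase at 0.14 U/mL in enzyme working solution; detection: fluorescence of resorufin formed from resazurin, Ex 544/Em 590 nm; times: reaction incubation of 16 min at room temperature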
The depositor's hits bear a star. Cut-off read from the data, not from the text of the source, unless noted: active = inhibition above about 50%; inactive = the rest.

Screening C=CC[n+]1c(-c2ccc(Cl)cc2Cl)csc1Nc1ccc(NC(C)=O)cc1 returned Diaph act CS 0.8, G6PDH CS 0, DTT redox prof 0, L major viab 53*, PfG6PD inh 5 and Diaphorase inh 22.
Screening CN1C[C@@H]2C(c3ccc(C(F)(F)F)cc3)C3(c4cccnc4)CC2(C3)[C@H]1c1ccccc1 (stereo partly drawn) returned PfG6PD inh 22.
For OCCN1CCN(c2cc(-c3ccccc3)c3ccccc3n2)CC1 the results were Diaph act CS 0.8, G6PDH CS 0, L major viab 69*, PfG6PD inh 5 and Diaphorase inh 22.
`COc1ccc2c(c1)c1ncn(CCCN3CCOCC3)c(=O)c1n2C` gave Diaph act CS 0.9, G6PDH CS 4, DTT redox prof -2, L major viab 55*, PfG6PD inh -6 and Diaphorase inh 7.
`CN(C)CCNC(=O)c1cc2sc3ccccc3c2s1` gave Diaph act CS 1.1, G6PDH CS -2, DTT redox prof -1, L major viab 84*, PfG6PD inh -10 and Diaphorase inh -7.
Clc1ccc(/C=N/c2c(-c3ccc(Cl)cc3)nc3n2CCS3)cc1 was read as Diaph act CS 0.9, G6PDH CS 0, DTT redox prof -6, L major viab 43, PfG6PD inh -2 and Diaphorase inh 6.
C[C@@H]1CN([C@H](C)CO)C(=O)CCCn2cc(nn2)CO[C@H]1CN(C)C(=O)Nc1cccc(F)c1 was read as PfG6PD inh 9.
Screening CCc1nc2ccccc2c(C(=O)Nc2cccc(C)c2)c1C returned PfG6PD inh -1.
`Nc1nc(SCC(=O)c2ccc(F)cc2)n[nH]1` gave Diaph act CS 0.9, G6PDH CS -1, DTT redox prof 0, L major viab -3, PfG6PD inh 2 and Diaphorase inh 10.
Screening CN(C)S(=O)(=O)c1cccc(NC(=O)c2cnccn2)c1 returned Diaph act CS 1, G6PDH CS 18, DTT redox prof -2, L major viab 9 and Diaphorase inh -3.
Screening COc1ccc(/C=C2\Sc3ccc(C(=O)NCC4CCCO4)cc3N(C)C2=O)cc1 (stereo not drawn) returned PfG6PD inh 45.
COCCOC(=O)C1=C(C)NC2(O)c3ccccc3C(=O)C12O (stereo not drawn) was read as Diaph act CS 0.3, G6PDH CS 6, DTT redox prof 0, L major viab -6, PfG6PD inh 11 and Diaphorase inh 74*.
For O=C(CSc1nc(SCC(=O)NCc2ccccc2)n(-c2ccccc2)n1)NCc1ccccc1 the results were Diaph act CS 0.8, G6PDH CS -8, DTT redox prof 0, L major viab 94*, PfG6PD inh 19 and Diaphorase inh 21.
Screening O=C(Nc1ccc(-c2nc3ccccc3[nH]2)cc1)c1ccc(N2C(=O)CCC2=O)cc1 returned Diaph act CS 0.9, G6PDH CS -2, DTT redox prof 0, L major viab 50*, PfG6PD inh -12 and Diaphorase inh 6.
O=C(CN1CCN(c2ccc(O)cc2)CC1)NC(c1ccccc1)c1ccccc1 was read as Diaph act CS 0.6, G6PDH CS 10, DTT redox prof 0, L major viab 84*, PfG6PD inh 57 and Diaphorase inh 36.
For COc1cccc(N2CCN(C(c3ccccn3)c3nnnn3C(C)(C)C)CC2)c1 (stereo not drawn) the results were Diaph act CS 0.9, G6PDH CS 4, DTT redox prof -1, L major viab -4, PfG6PD inh -17 and Diaphorase inh 5.
`Cc1ccc(C(=O)N2CCC(C(=O)c3ccc(F)cc3)CC2)cc1` gave PfG6PD inh -10.
Cc1ccc(CN(c2ccc(C(=O)N3CCCC3)cc2)S(C)(=O)=O)cc1 was read as Diaph act CS 0.9, G6PDH CS 8, DTT redox prof -4, L major viab 25, PfG6PD inh 3 and Diaphorase inh 14.
Screening OC(COc1c(Cl)cc(Cl)cc1Cl)CN1CCCCC1 (stereo not drawn) returned Diaph act CS 0.9, G6PDH CS 4, DTT redox prof 0, L major viab 97*, PfG6PD inh -6 and Diaphorase inh 10.
`Cc1noc(C)c1NC(=O)Nc1ccc2c(c1)C(=O)N([C@H](C)CO)C[C@H](C)[C@@H](CN(C)C(=O)Nc1c(C)noc1C)O2` gave PfG6PD inh 3.
For COc1cc(C(=O)Nc2scc(-c3ccc(Br)cc3)c2C(=O)O)cc(OC)c1OC the results were PfG6PD inh 59*.
`Cc1cc(=O)[nH]c(N=N/C(=N/Nc2ccc(O)cc2)c2ccccc2)n1` gave Diaph act CS 1, G6PDH CS 18, DTT redox prof 0, L major viab 94*, PfG6PD inh -17 and Diaphorase inh -1.
O=C(Cn1nnc(-c2ccc(S(=O)(=O)N3CCCC3)cc2)n1)Nc1ccccc1-n1cccc1 was read as Diaph act CS 0.9, G6PDH CS 10, DTT redox prof 0, L major viab 95*, PfG6PD inh -5 and Diaphorase inh 15.
O=C(CCC(=O)N(CC(=O)NC1CCCCC1)Cc1cccs1)Nc1nccs1 was read as PfG6PD inh -7.
`COc1ccc(CN2C3CCCC2CC(NC(=O)Nc2ccccc2C)C3)cc1` (stereo not drawn) gave Diaph act CS 0.9, G6PDH CS 8, DTT redox prof 0, L major viab 85*, PfG6PD inh -8 and Diaphorase inh 14.
Screening Cc1cc(C)cc(C(=O)Nc2nc3ccccc3[nH]2)c1 returned PfG6PD inh 0.
Screening Cc1cc2nc(-c3ccc(SCC(=O)N4CCOCC4)nc3)[nH]c2cc1C returned Diaph act CS 1, G6PDH CS -35, DTT redox prof -4, L major viab 60*, PfG6PD inh 32 and Diaphorase inh 0.
Screening CCC(C)c1ccc(NC(=S)NCc2cccs2)cc1 (stereo not drawn) returned Diaph act CS 0.8, G6PDH CS 1, DTT redox prof 3, L major viab 67*, PfG6PD inh -14 and Diaphorase inh 20.
CC(=O)NC(C(=O)N1CCC(c2nc3ccccc3s2)CC1)C(C)C (stereo not drawn) was read as PfG6PD inh -4.
Screening CC(C)Cc1cc(CN2CCC(CO)(Cc3cccc(C(F)(F)F)c3)CC2)[nH]n1 returned Diaph act CS 1, G6PDH CS 8, DTT redox prof 0, L major viab 85*, PfG6PD inh 12 and Diaphorase inh 1.
